Data set [1] can be described thus: Metabolic stability in human plasma after 180 mins by ESI-RP-HPLC analysis. The data set is classed as ADME, cell-free. As to conditions: 3 h. The gist of the method:
(§1)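 Peptide (1 mg/mL in water) was mixed 1:1 with prewarmed (37 °C) human plasma diluted to 50% in water. Aliquots were taken at 0, 30, 60, 120 and 180 min and quenched with 1% TFA in acetonitrile. After centrifugation, supernatants were run on C18 HPLC-ESI-MS with a 10–90% ACN gradient (0.1% TFA) over 20 min. Relative levels came from A230 peak integration.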

Data set [2] deals with T1, C-X-C chemokine receptor type 4 (Homo sapiens, UniProt P61073). The data set is described as follows: Inhibition of PE-conjugated-12G5 anti-CXCR4 antibody binding to CXCR4 in human CEM-CCRF cells preincubated for 30 mins followed by antibody addition by FACS Canto II cytofluorometric analysis. The data set is classed as cell-based.
The target of data set [3] is T1, C-X-C chemokine receptor type 4. Put plainly: Inhibition of CXCR4 in human CEM cells assessed as suppression of CXCL12-dependent cell migration after 18 hrs in presence of CXCL12 by H/E staining based microscopic analysis. The settings on record: CCRF-CEM. The gist of the method: (§2)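 Transwell migration assay: inserts with 5 μm pores for CEM cells and 8 μm pores for HT29 cells, membranes precoated with human collagen type I/III and fibronectin (20 μg/mL each). 2 × 10^5 cells went in the upper chamber in medium with 1% BSA plus peptide, and 100 ng/mL CXCL12 in the lower chamber, for 18 h. Migrated cells were H&E-stained and counted in 10 fields. Migration index was taken against BSA-only medium.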

The nature of data set [4]: Drug metabolism in human plasma after 30 mins by ESI-RP-HPLC analysis. The data set is classed as ADME, cell-free. The settings on record: read-out: Drug metabolism.
The nature of data set [5]: Metabolic stability in human plasma assessed as compound degradation after 60 mins by ESI-RP-HPLC analysis. The settings on record: read-out: Drug degradation. The data set is classed as ADME, cell-free. In outline:
as §1

In data set [6] the target is T1, C-X-C chemokine receptor type 4. The data set is described as follows: Inhibition of GFP-tagged CXCR4 (unknown origin) internalization expressed in human HCT116 cells assessed as reduction in vesicle size at 0.1 uM pre-incubated for 45 mins followed by CXCL12 addition measured after 45 mins by alpha-tubulin/alexa fluor594/DAPI staining based confocal microscopic analysis. The data set is classed as cell-based. The settings on record: HCT-116. In outline:
(§3)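 HCT116 cells were stably transfected with GFP-CXCR4, grown 1 day on coverslips in DMEM/10% FBS, then equilibrated in DMEM with 0.5% BSA. Cells got peptide (0.1 μM) for 45 min at 37 °C, then CXCL12 for 45 min at 37 °C. They were fixed in 4% formaldehyde, permeabilized with 0.1% Triton, and stained for α-tubulin (Alexa Fluor 594) and DAPI. Confocal microscopy assessed membrane fluorescence and intracellular vesicles.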

Data set [7] has the same target. The data set is described as follows: Antagonist activity at CXCR4 in human HT29 cells assessed as suppression of CXCL12 dependent cell migration at 0.0001 to 10 uM in presence of CXCL12 by H/E staining based microscopic analysis. The settings on record: HT-29. In outline:
as §2

Data set [8] has the same target. The data set is described as follows: Inhibition of GFP-tagged CXCR4 (unknown origin) internalization expressed in human HCT116 cells at 0.1 uM pre-incubated for 45 mins followed by CXCL12 addition measured after 45 mins by alpha-tubulin/alexa fluor594/DAPI staining based confocal microscopic analysis. The data set is classed as cell-based. The settings on record: HCT-116. In outline: as §3

Data set [9] can be described thus: Drug metabolism in human plasma assessed as cyclic pentapeptide cyclo[Cys-Arg-Phe-Phe-Cys] metabolite formation after 120 mins by ESI-RP-HPLC analysis. The data set is classed as ADME, cell-free. As to conditions: 2 h. In outline: as §1
Data set [10] addresses T1, C-X-C chemokine receptor type 4. Put plainly: Inhibition of 12G5 anti-CXCR4 antibody binding to CXCR4 in human HT29 cells preincubated for 30 mins followed by antibody addition by FACS Canto II cytofluorometric analysis. The data set is classed as cell-based, HT-29. On the technique in general: In flow cytometry, cells or beads pass a laser one at a time.
For data set [11] the target is unchanged. Put plainly: Inhibition of CXCR4 in human serum starved CEM cells assessed as suppression of CXCL12-dependent ERK phosphorylation at 0.001 to 0.1 uM after 2 to 20 mins in presence of CXCL12 by H/E staining based microscopic analysis. As to conditions: CCRF-CEM, in the assay text read “immunoblotting” for “H/E staining based microscopic analysis”. The data set is classed as cell-based. The gist of the method: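 Serum-starved CEM cells were stimulated with CXCL12 (100 ng/mL) in the presence of peptide. Lysates were made in Hepes pH 7.5/Triton X-100 buffer with protease and phosphatase inhibitors and immunoblotted for p-ERK and ERK2. Induction is the ratio of p-ERK with CXCL12 to p-ERK under serum-free conditions.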

Data set [12] in a line: Drug level in human plasma treated with (4R,7S,10S,13S,16R)-16-amino-7,10-dibenzyl-13-(3-guanidinopropyl)-6,9,12,15-tetraoxo-1,2-dithia-5,8,11,14-tetraazacycloheptadecane-4-carboxylic acid after 2 hrs by ESI-RP-HPLC analysis. The data set is classed as ADME. The gist of the method: as §1

Consider 16 molecules from ChEMBL document CHEMBL3853330, “Exploring the N-Terminal Region of C-X-C Motif Chemokine 12 (CXCL12): Identification of Plasma-Stable Cyclic Peptides As Novel, Potent C-X-C Chemokine Receptor Type 4 (CXCR4) Antagonists” (J Med Chem, 2016).

The structures appear in SMILES notation. Active and inactive are the calls of the source. The calls are words filed in the database; no cut-off is given here. Positions of bridges follow the written chain, without caps; N, C: chain ends. Residues, ends and D or L forms follow the SMILES beside them.

T1 sequence (P61073 whole entry): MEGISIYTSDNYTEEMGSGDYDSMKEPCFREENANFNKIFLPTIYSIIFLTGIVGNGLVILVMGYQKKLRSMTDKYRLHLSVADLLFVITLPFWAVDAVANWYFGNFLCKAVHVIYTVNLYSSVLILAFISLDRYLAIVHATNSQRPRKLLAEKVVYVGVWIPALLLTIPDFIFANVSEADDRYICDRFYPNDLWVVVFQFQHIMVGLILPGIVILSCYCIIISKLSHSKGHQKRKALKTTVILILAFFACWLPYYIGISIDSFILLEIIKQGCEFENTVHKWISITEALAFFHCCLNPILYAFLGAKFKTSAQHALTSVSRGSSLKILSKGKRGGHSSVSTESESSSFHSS

A word on the IC50: it is the concentration needed to halve the response being measured. Read a high IC50 as weaker potency. `CC(=O)N[C@@H](CCCNC(=N)N)C(=O)N[C@@H](C)C(=O)N[C@H]1CSSC[C@@H](C(=O)O)NC(=O)[C@H](Cc2ccccc2)NC(=O)[C@H](Cc2ccccc2)NC(=O)[C@H](CCCNC(=N)N)NC1=O`: in [1], the Stability result is listed as “Stable”. In data set [2], this molecule had an IC50 of 0.131 µM.

`CC(=O)N[C@@H](CCCNC(=N)N)C(=O)N[C@@H](C)C(=O)N[C@H]1CSSC[C@@H](C(N)=O)NC(=O)[C@H](Cc2ccccc2)NC(=O)[C@H](Cc2ccccc2)NC(=O)[C@H](CCCNC(=N)N)NC1=O` (Ac-RACRFFC-NH2; disulfide 3-7) yielded an IC50 in data set [2] of 1.23 µM.

In [2], `CC(=O)N[C@@H](CCCNC(=N)N)C(=O)N[C@@H](C)C(=O)N[C@H]1CSSC[C@@H](C(=O)O)NC(=O)[C@H](Cc2ccccc2)NC(=O)[C@H](Cc2ccccc2)NC(=O)[C@@H](CCCNC(=N)N)NC1=O` yielded an IC50 of over 10 µM.

Take `C[C@H](NC(=O)[C@@H](N)CCCNC(=N)N)C(=O)N[C@H]1CSSC[C@@H](C(=O)O)NC(=O)[C@H](Cc2ccccc2)NC(=O)[C@H](Cc2ccccc2)NC(=O)[C@H](CCCNC(=N)N)NC1=O` (H-RACRFFC-OH; disulfide 3-7): the inhibition result in data set [3], in data set [6], in data set [7], in [8] and in data set [11] was “Active” throughout. The IC50 in data set [2] came to 6.2 µM; in data set [10], 5.2 µM. The metabolised at 0.5 h in data set [4] came out at 30%. The metabolised at 1 h in data set [5] came out at 50%. Besides, the Drug metabolism result in data set [9] is reported as “Metabolite_Detected”.

As for `CC(=O)N[C@@H](CCCNC(=N)N)C(=O)N[C@@H](C)C(=O)N[C@H]1CSSC[C@@H](C(=O)O)NC(=O)[C@@H](Cc2ccccc2)NC(=O)[C@H](Cc2ccccc2)NC(=O)[C@H](CCCNC(=N)N)NC1=O`, the IC50 in data set [2] is over 10 µM.

For `CC(=O)N[C@@H](CCCNC(=N)N)C(=O)N[C@@H](C)C(=O)N[C@H]1CSSC[C@@H](C(=O)O)NC(=O)[C@H](Cc2ccccc2)NC(=O)[C@@H](Cc2ccccc2)NC(=O)[C@H](CCCNC(=N)N)NC1=O`, the IC50 in data set [2] is over 10 µM.

Molecule `CC(=O)N[C@@H](C)C(=O)N[C@@H](C)C(=O)N[C@@H]1CSSC[C@@H](C(=O)O)NC(=O)[C@H](Cc2ccccc2)NC(=O)[C@H](Cc2ccccc2)NC(=O)[C@H](CCCNC(=N)N)NC1=O` registered an IC50 in [2] of over 10 µM.

Molecule `CC(=O)N[C@@H](CCCNC(=N)N)C(=O)N[C@@H](C)C(=O)N[C@@H]1CSSC[C@@H](C(=O)O)NC(=O)[C@H](Cc2ccccc2)NC(=O)[C@H](C)NC(=O)[C@H](CCCNC(=N)N)NC1=O` yielded an IC50 in data set [2] of over 10 µM.

Turning to `CC(=O)N[C@@H](CCCNC(=N)N)C(=O)N[C@@H](C)C(=O)N[C@@H]1CSSC[C@@H](C(=O)O)NC(=O)[C@H](Cc2ccccc2)NC(=O)[C@H](Cc2ccccc2)NC(=O)[C@H](C)NC1=O`, in data set [2], the IC50 is over 10 µM.

For the molecule `N=C(N)NCCC[C@@H]1NC(=O)[C@@H](N)CSSC[C@@H](C(=O)O)NC(=O)[C@H](Cc2ccccc2)NC(=O)[C@H](Cc2ccccc2)NC1=O` (H-CRFFC-OH; disulfide 1-5), the Drug uptake result in data set [12] is reported as “Active”.

For the molecule `CC(=O)N[C@H](CCCNC(=N)N)C(=O)N[C@@H](C)C(=O)N[C@H]1CSSC[C@@H](C(=O)O)NC(=O)[C@H](Cc2ccccc2)NC(=O)[C@H](Cc2ccccc2)NC(=O)[C@H](CCCNC(=N)N)NC1=O`, the IC50 in data set [2] is over 10 µM.

In the case of `CC(=O)N[C@@H](CCCNC(=N)N)C(=O)N[C@@H](C)C(=O)N[C@@H]1CSSC[C@@H](C(=O)O)NC(=O)[C@H](Cc2ccccc2)NC(=O)[C@H](Cc2ccccc2)NC(=O)[C@H](CCCNC(=N)N)NC1=O`, the inhibition result in [3], in data set [6], in [7], in data set [8] and in [11] was “Active” each time. In addition, the Stability entry in data set [1] is recorded as “Stable”. Also, the IC50 in [2] is 0.053 µM; in data set [10] it was 0.064 µM.

As for `CC(=O)N[C@@H](CCCNC(=N)N)C(=O)N[C@H](C)C(=O)N[C@H]1CSSC[C@@H](C(=O)O)NC(=O)[C@H](Cc2ccccc2)NC(=O)[C@H](Cc2ccccc2)NC(=O)[C@H](CCCNC(=N)N)NC1=O`, the IC50 in [2] is over 10 µM.

The molecule `CC(=O)N[C@@H](CCCNC(=N)N)C(=O)N[C@@H](C)C(=O)N[C@@H]1CSSC[C@@H](C(=O)O)NC(=O)[C@H](C)NC(=O)[C@H](Cc2ccccc2)NC(=O)[C@H](CCCNC(=N)N)NC1=O` displayed an IC50 in data set [2] of over 10 µM.

On to `CC(=O)N[C@@H](CCCNC(=N)N)C(=O)N[C@@H](C)C(=O)N[C@H]1CSSC[C@H](C(=O)O)NC(=O)[C@H](Cc2ccccc2)NC(=O)[C@H](Cc2ccccc2)NC(=O)[C@H](CCCNC(=N)N)NC1=O`, for which the IC50 in data set [2] came to 5.9 µM.

Take `C[C@H](NC(=O)[C@@H](N)CCCNC(=N)N)C(=O)N[C@H]1CSSC[C@@H](C(N)=O)NC(=O)[C@H](Cc2ccccc2)NC(=O)[C@H](Cc2ccccc2)NC(=O)[C@H](CCCNC(=N)N)NC1=O` (H-RACRFFC-NH2; disulfide 3-7): the IC50 in data set [2] turned out to be 5.9 µM.
